# Assay outcomes: PubChem BioAssay, several laboratories
# This is a sample that favours compounds with a hit; in the whole collection about 2.5% have one here.
# TRPC4 inh = inhibitors of mouse TRPC4 channel; actives 0.39% (n = 300,000); HEK293 TRPC4beta/mu-opioid, DAMGO-evoked Fluo4 calcium flux; active compounds read low; AID 2247; B-score at 10 µM; Q9QUQ5;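 active = B-score over 3 SD under the library average, no early fluorescence shift, positive overall ratio signal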
#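 Assay system: HEK293 cells with stable TRPC4beta plus mu-opioid receptor expression; Probe or stimulus: DAMGO in two steps, submaximal then maximal; Dosing: single-point compound dosing; Measured by: Fluo4 calcium-dye fluorescence, kinetic read; Read-out basis: B score from integrated Fluo4 fluorescence ratio.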
# TRPC6 inh = mouse TRPC6 channel inhibition; Q61143; B-score at 10 µM; HEK293-TRPC6, membrane potential dye, ACh-evoked depolarization; active compounds read low; AID 2553; actives 1.1% (n = 310,000);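 active = B-score under library mean minus 3 SD, initial fluorescence not abnormally high, positive integrated signal ratio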;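 note: B-score derived from integrated fluorescence ratio over the kinetic read; more negative B-score means stronger inhibition of depolarization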
# TRPC6 act = activators of mouse TRPC6 channel; Q61143; HEK293-TRPC6 membrane potential dye fluorescence; active compounds read high; B-score at 10 µM; actives 0.13% (n = 310,000); AID 2550;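 active = B-score of the integrated fluorescence ratio above library mean plus 3 SD, and starting fluorescence ratio within library mean plus 5 SD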;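 note: higher score means more depolarization so channel activation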
# TRPC4 potent = TRPC4 (mouse) allosteric potentiation. actives 0.42% (n = 310,000). HEK293 TRPC4beta/mu-opioid, DAMGO EC20, Fluo-4 Ca2+ flux; active compounds read high. Q9QUQ5. B-score at 10 µM;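 active = B-score of calcium response area above 5 SD of library B-scores, with initial fluorescence ratio within 5 SD of library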;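 note: B-score of integrated fluorescence ratio over time as area under calcium response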
# DSG3 Ab inh = inhibitors of pemphigus antibody binding to human desmoglein-3 | P32926 | DSG3-coupled beads, scFv-anti-DSG3-GFP binding, flow cytometry; active compounds read low | binding (percent of control), % at 10 µM | actives 0.48% (n = 310,000) | AID 588358;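 active = binding more than 3 SD below its plate's average and above zero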;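 note: hits lower antibody fragment binding to DSG3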
# TRPC4 act = activators of mouse TRPC4 channel; AID 2237; Q9QUQ5; actives 0.49% (n = 310,000); B-score at 10 µM; HEK293 TRPC4beta/mu-opioid, Fluo4 calcium fluorescence; active compounds read high;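 active = B-score above 5 SD of library B-scores, and initial fluorescence ratio not above library mean plus 5 SD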;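 note: positive B-score marks a calcium rise read as TRPC4 activation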
#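 Incubation: 45 min room-temperature Fluo4 loading, 110 s read / System: HEK293 cells stably co-expressing mouse TRPC4beta and mu-opioid receptor / Signal: Fluo4 fluorescence, kinetic / Control set: buffer (low) and maximal DAMGO (high) / Measure: integrated baseline-normalised fluorescence ratio, converted to per-well B score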
# HEK293 TRPC6 ctr = checks TRPC6 modulator effects in parental HEK293 cells. shares compounds with TRPC6 inh. membrane potential dye fluorescence. membrane potential signal change, % at 10 µM. actives 51% (n = 2,400). AID 488924;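 active = membrane potential signal moves up or down beyond 5 SD from buffer-only wells, on both duplicate plates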
# HEK293 MPD ctr 2 = second counter-screen for TRPC6 modulators: effect in parental HEK293 cells; shares compounds with TRPC6 inh; membrane potential dye fluorescence; after compound, maximal acetylcholine stimulation; inhibition, % at 10 µM; actives 14% (n = 2,400);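 active = membrane potential signal drops by more than 5 SD from the mean control signal, in both duplicate plates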;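 note: plate controls were acetylcholine ECmax control wells for no effect and buffer only wells for full effect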
# TRPC4 ctr mod = mouse TRPC4 off-target activity of TRPC6 modulators; shares compounds with TRPC6 inh; HEK293 TRPC4/mu-opioid, membrane potential fluorescence; percent change from control (negative = decrease, positive = increase), % at 10 µM; actives 69% (n = 2,400); AID 488927;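 active = membrane potential signal moved up or down beyond 5 SD of buffer control wells, in both duplicate plates, actives on both sides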;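 note: plate controls were assay buffer wells for no effect and DAMGO maximal-effect wells for full effect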
# TRPC4 ctr inh 2 = mouse TRPC4 off-target activity of TRPC6 modulators, second screen; shares compounds with TRPC6 inh; HEK293 TRPC4/mu-opioid, membrane potential dye fluorescence; stimulated with maximal-effect DAMGO; inhibition, % at 10 µM; actives 55% (n = 2,400); AID 488928;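 active = drop in membrane potential signal beyond 5 SD of the control wells in both duplicate plates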;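 note: TRPC4 counter screen for TRPC6 hits run under conditions tuned for TRPC6 not TRPC4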
# TRPC6 inh conf = confirmation of mouse TRPC6 inhibitors. shares compounds with TRPC6 inh. HEK293-TRPC6, membrane potential dye, ACh-evoked depolarization. inhibition, % at 10 µM. actives 43% (n = 3,300). AID 488960;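 active = fluorescence ratio falls more than 5 SD below the full-stimulation control mean, in both duplicate runs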;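 note: integrated fluorescence ratio of peak minus minimum over baseline after agonist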
# TRPC6 act conf = confirmation of mouse TRPC6 activators; shares compounds with TRPC6 inh; HEK293-TRPC6 membrane potential dye fluorescence, FDSS; activation, % at 10 µM; actives 11% (n = 2,800); AID 488961;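 active = ratio signal rise beyond 5 SD above unstimulated control wells' mean, seen in both duplicate runs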;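 note: plate controls were buffer EC0 wells for no effect and acetylcholine ECmax response for full effect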
# The depositor's hits bear a star; i = inactive; . = no result given; + = active, no number.
SMILES,TRPC4 inh,TRPC6 inh,TRPC6 act,TRPC4 potent,DSG3 Ab inh,TRPC4 act,HEK293 TRPC6 ctr,HEK293 MPD ctr 2,TRPC4 ctr mod,TRPC4 ctr inh 2,TRPC6 inh conf,TRPC6 act conf
COc1cccc(NC(=S)N(CCCN2CCCC2)Cc2cccn2Cc2ccc(Cl)cc2)c1,i,-5.3*,i,i,100,i,i,i,i,62%*,48%*,i
COc1ccc(Oc2c(C(F)(F)F)oc3cc(OCC(=O)O)ccc3c2=O)cc1,i,-5.2*,i,i,99,i,i,i,i,i,i,i
Cc1ccc2c(c1)c1c(n2CC(O)CN2CCC(C)CC2)CCCC1 (configuration not stated),i,-5.8*,i,i,107,i,i,i,12%*,54%*,40%*,i
Cc1occc1C(=O)NN1C(=O)C2C3CCC(O3)C2C1=O (configuration not stated),i,i,i,i,92,i,.,.,.,.,.,.
CC[n+]1c(/C=C(\C)SC)sc2ccccc21,i,-10*,i,i,109,i,-262%*,82%*,-42%*,58%*,56%*,i
CC(C)(C)c1ccc(/C=N/NC(=S)NCc2ccccc2)cc1,i,i,i,i,99,i,.,.,.,.,.,.
CC(C)n1nnnc1SCC(=O)Nc1cccc(F)c1,i,i,i,i,111,i,.,.,.,.,.,.
CCOc1ccc(C(=O)CSCC(=O)O)cc1,i,i,i,i,95,i,.,.,.,.,.,.
O=C(CN1CCCC1)Nc1c2c(nc3ccccc13)N(Cc1ccccc1)CC2,i,-6.1*,i,i,107,i,-312%*,i,-49%*,62%*,46%*,i
CC(=O)c1ccc(S(=O)(=O)NC2CCSc3ccccc32)cc1 (configuration not stated),i,i,i,i,102,i,.,.,.,.,.,.
COc1ccc(-c2nc3n(c2C)CCC3)cc1,i,-5.8*,i,i,.,i,-266%*,i,-36%*,44%*,i,i
